Activity calls are given as the source filed them.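 Rule for the calls: active = falling transferrin uptake with a fitted half-maximal potency at or below twice the top valid tested dose; inconclusive = flat fit with a 30 to 70% drop, or poor fit; inactive = the rest.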

A short description of this assay: transferrin endocytosis inhibition in mSR-BI cells, dose response, selectivity assay for SR-BI HDL uptake inhibitor project, imaging, Alexa594-transferrin, dry powder (AID 602134). The settings on record: series mostly up to 35 µM. The method, boiled down: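 test system = mSR-BI cells | incubation = transferrin uptake 30 min at 37 °C, stopped on ice | measured by = high-content fluorescence imaging of Alexa-594 transferrin, DAPI nuclear stain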
Consider `CCC(=O)N1CCc2cc(-c3csc(NC(=O)c4ccc(F)c(OC)c4)n3)ccc21`, for which the compound was called inactive.
As to `COc1cc(OC)cc(C(=O)Nc2nc(-c3ccc4c(c3)CCN4C(=O)CN(C)C)cs2)c1`, the compound was called inactive.
The value for `C[C@H](C(=O)NC1CCCC1)N(C(=O)Cn1nnc(-c2ccc3c(c2)OCO3)n1)C1CCCCC1` was “inactive”; that for `CCNC(=O)N1CCc2cc(-c3csc(NC(=O)c4cc(OC)cc(OC)c4)n3)ccc21` was “inactive”; that for `C[C@@H]1CN([C@H](C)CO)C(=O)c2cc(NC(=O)Cc3cn(C)c4ccccc34)ccc2O[C@H]1CN(C)S(=O)(=O)c1ccc(Cl)cc1` was “inactive”.
Consider `CC(=O)N1CCc2cc(-c3nc(NC(=O)c4cccc(OC(F)(F)F)c4)sc3C)ccc21`, for which the result was inactive.
As for `COc1c(NC(=O)C(=O)c2ccc(OCCN3CCOCC3)c3ccccc23)cc(C(C)(C)C)cc1NS(C)(=O)=O`, the entry is “inactive”; as for `COc1ccc(-c2cc(CC(=O)N(C3CCCCC3)C(C)C(=O)NC3CCCC3)no2)cc1OC` (configuration not stated), “inactive”.
Take `CCCCCCC1CCC/C1=N\NC(N)=S` (configuration not stated): the compound was classed as inactive.
Regarding `CCC(=O)N1CCc2cc(-c3csc(NC(=O)c4cccc(OC)c4)n3)ccc21`, the result was inactive.
As for `COCC(=O)N1CCc2cc(-c3csc(NC(=O)c4cc(OC)cc(OC)c4)n3)ccc21`, the entry is “inactive”.
For the compound `CCC(=O)N1CC(C)(C)c2cc(-c3csc(NC(=O)c4cc(OC)cc(OC)c4)n3)ccc21`, the compound was called inactive.

(Values after PubChem BioAssay AID602134 (Broad Institute, 2011).)
